Experimental data taken from ChEMBL document CHEMBL1138555, “N-acylated and N,N'-diacylated imidazolidine-2-thione derivatives and N,N'-diacylated tetrahydropyrimidine-2(1H)-thione analogues: synthesis and antiproliferative activity” (Eur J Med Chem, 2009).

Tested on: MCF7
Experiment: Growth inhibition of human MCF7 cells after 48 hrs by sulforhodamine B assay
Format: functional
Details: MCF7, 48 h
How it was run: (§1)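 NCI screen panel. Five 10-fold concentrations from 10^-4 to 10^-8 M. Exposure for the last 48 h of a 72 h incubation. Growth estimated by sulforhodamine B protein assay. GI50 is the concentration giving 50% growth inhibition. Where that level was not reached or was exceeded, the value is given as above or below the highest or lowest concentration tested.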

Compound	GI50
O=C(c1cccs1)N1CCN(C(=O)c2cccs2)C1=S	3.2 µM
O=C(c1cc(Cl)cc(Cl)c1)N1CCN(C(=O)c2cc(Cl)cc(Cl)c2)C1=S	3.1 µM
O=CN1CCN(C(=O)c2ccco2)C1=S	2.7 µM
COc1cc(C(=O)N2CCN(C=O)C2=S)cc(OC)c1OC	5.5 µM

Tested on: SNB-19
Experiment: Growth inhibition of human SNB19 cells after 48 hrs by sulforhodamine B assay
Format: functional
Details: SNB-19, 48 h
How it was run: (§2)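 NCI in vitro panel screen. Compounds tested at five 10-fold dilutions, 10^-4 to 10^-8 M. Cells in 96-well plates were exposed for the last 48 h of a 72 h incubation. Viability/growth was read by sulforhodamine B protein assay. GI50 is the concentration giving 50% growth inhibition. Values beyond the tested range are reported as greater or less than the maximum or minimum concentration.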

Compound	GI50
O=C(c1cccs1)N1CCN(C(=O)c2cccs2)C1=S	14.4 µM
O=C(c1cc(Cl)cc(Cl)c1)N1CCN(C(=O)c2cc(Cl)cc(Cl)c2)C1=S	19 µM
O=CN1CCN(C(=O)c2ccco2)C1=S	24.6 µM
COc1cc(C(=O)N2CCN(C=O)C2=S)cc(OC)c1OC	28.5 µM

Tested on: not listed separately
Experiment: Growth inhibition of human Hs 578T cells after 48 hrs by sulforhodamine B assay
Format: functional
Details: not given
How it was run: as §1

Compound	GI50
O=C(c1cccs1)N1CCN(C(=O)c2cccs2)C1=S	16.6 µM
O=C(c1cc(Cl)cc(Cl)c1)N1CCN(C(=O)c2cc(Cl)cc(Cl)c2)C1=S	21.4 µM
O=CN1CCN(C(=O)c2ccco2)C1=S	11 µM
COc1cc(C(=O)N2CCN(C=O)C2=S)cc(OC)c1OC	27.6 µM

Tested on: NCI-H226
Experiment: Growth inhibition of human NCI-H226 cells after 48 hrs by sulforhodamine B assay
Format: functional
Details: NCI-H226, 48 h
How it was run: as §1

Compound	GI50
O=C(c1cccs1)N1CCN(C(=O)c2cccs2)C1=S	15.9 µM
O=C(c1cc(Cl)cc(Cl)c1)N1CCN(C(=O)c2cc(Cl)cc(Cl)c2)C1=S	23.7 µM
O=CN1CCN(C(=O)c2ccco2)C1=S	28.5 µM
COc1cc(C(=O)N2CCN(C=O)C2=S)cc(OC)c1OC	35.9 µM

Tested on: CCRF-CEM
Experiment: Growth inhibition of human CCRF-CEM cells after 48 hrs by sulforhodamine B assay
Format: functional
Details: not given
How it was run: as §1

Compound	GI50
O=C(c1cccs1)N1CCN(C(=O)c2cccs2)C1=S	2.1 µM
O=C(c1cc(Cl)cc(Cl)c1)N1CCN(C(=O)c2cc(Cl)cc(Cl)c2)C1=S	3.3 µM
O=CN1CCN(C(=O)c2ccco2)C1=S	3.6 µM
COc1cc(C(=O)N2CCN(C=O)C2=S)cc(OC)c1OC	18.3 µM

Tested on: HOP-92
Experiment: Growth inhibition of human HOP92 cells after 48 hrs by sulforhodamine B assay
Format: functional
Details: HOP-92, 48 h
How it was run: as §1

Compound	GI50
O=C(c1cccs1)N1CCN(C(=O)c2cccs2)C1=S	7.2 µM
O=C(c1cc(Cl)cc(Cl)c1)N1CCN(C(=O)c2cc(Cl)cc(Cl)c2)C1=S	3.2 µM
O=CN1CCN(C(=O)c2ccco2)C1=S	11.5 µM
COc1cc(C(=O)N2CCN(C=O)C2=S)cc(OC)c1OC	9.3 µM

Tested on: OVCAR-5
Experiment: Growth inhibition of human OVCAR5 cells after 48 hrs by sulforhodamine B assay
Format: functional
Details: OVCAR-5, 48 h
How it was run: as §1

Compound	GI50
O=C(c1cccs1)N1CCN(C(=O)c2cccs2)C1=S	17.1 µM
O=C(c1cc(Cl)cc(Cl)c1)N1CCN(C(=O)c2cc(Cl)cc(Cl)c2)C1=S	22.9 µM
O=CN1CCN(C(=O)c2ccco2)C1=S	18 µM
COc1cc(C(=O)N2CCN(C=O)C2=S)cc(OC)c1OC	48.5 µM

Tested on: SW-620
Experiment: Growth inhibition of human SW620 cells after 48 hrs by sulforhodamine B assay
Format: functional
Details: SW-620, 48 h
How it was run: as §2

Compound	GI50
O=C(c1cccs1)N1CCN(C(=O)c2cccs2)C1=S	4.8 µM
O=C(c1cc(Cl)cc(Cl)c1)N1CCN(C(=O)c2cc(Cl)cc(Cl)c2)C1=S	11.1 µM
O=CN1CCN(C(=O)c2ccco2)C1=S	5.5 µM
COc1cc(C(=O)N2CCN(C=O)C2=S)cc(OC)c1OC	26.8 µM

Tested on: SF-295
Experiment: Growth inhibition of human SF295 cells after 48 hrs by sulforhodamine B assay
Format: functional
Details: SF-295, 48 h
How it was run: as §1

Compound	GI50
O=C(c1cccs1)N1CCN(C(=O)c2cccs2)C1=S	16.7 µM
O=C(c1cc(Cl)cc(Cl)c1)N1CCN(C(=O)c2cc(Cl)cc(Cl)c2)C1=S	19.5 µM
O=CN1CCN(C(=O)c2ccco2)C1=S	21.4 µM
COc1cc(C(=O)N2CCN(C=O)C2=S)cc(OC)c1OC	29.3 µM

Tested on: SK-OV-3
Experiment: Growth inhibition of human SKOV3 cells after 48 hrs by sulforhodamine B assay
Format: functional
Details: SK-OV-3, 48 h
How it was run: as §1

Compound	GI50
O=C(c1cccs1)N1CCN(C(=O)c2cccs2)C1=S	15.9 µM
O=C(c1cc(Cl)cc(Cl)c1)N1CCN(C(=O)c2cc(Cl)cc(Cl)c2)C1=S	15.3 µM
O=CN1CCN(C(=O)c2ccco2)C1=S	26.6 µM
COc1cc(C(=O)N2CCN(C=O)C2=S)cc(OC)c1OC	21.9 µM

Tested on: not listed separately
Experiment: Growth inhibition of human […] cells after 48 hrs by sulforhodamine B assay
Format: functional
Details: not given
How it was run: as §1

Compound	GI50
O=C(c1cccs1)N1CCN(C(=O)c2cccs2)C1=S	1.2 µM
O=C(c1cc(Cl)cc(Cl)c1)N1CCN(C(=O)c2cc(Cl)cc(Cl)c2)C1=S	1.5 µM
O=CN1CCN(C(=O)c2ccco2)C1=S	1.8 µM
COc1cc(C(=O)N2CCN(C=O)C2=S)cc(OC)c1OC	7.3 µM

Tested on: SK-MEL-5
Experiment: Growth inhibition of human SK-MEL-5 cells after 48 hrs by sulforhodamine B assay
Format: functional
Details: SK-MEL-5, 48 h
How it was run: as §1

Compound	GI50
O=C(c1cccs1)N1CCN(C(=O)c2cccs2)C1=S	4.6 µM
O=C(c1cc(Cl)cc(Cl)c1)N1CCN(C(=O)c2cc(Cl)cc(Cl)c2)C1=S	16.1 µM
O=CN1CCN(C(=O)c2ccco2)C1=S	12.7 µM

Tested on: SR
Experiment: Growth inhibition of human SR cells after 48 hrs by sulforhodamine B assay
Format: functional
Details: not given
How it was run: as §2

Compound	GI50
O=C(c1cccs1)N1CCN(C(=O)c2cccs2)C1=S	3.4 µM
O=C(c1cc(Cl)cc(Cl)c1)N1CCN(C(=O)c2cc(Cl)cc(Cl)c2)C1=S	3.3 µM
O=CN1CCN(C(=O)c2ccco2)C1=S	2.1 µM

Tested on: 786-0
Experiment: Growth inhibition of human 786-0 cells after 48 hrs by sulforhodamine B assay
Format: functional
Details: 786-0, 48 h
How it was run: as §1

Compound	GI50
O=C(c1cccs1)N1CCN(C(=O)c2cccs2)C1=S	2.4 µM
O=C(c1cc(Cl)cc(Cl)c1)N1CCN(C(=O)c2cc(Cl)cc(Cl)c2)C1=S	2.9 µM
O=CN1CCN(C(=O)c2ccco2)C1=S	3.3 µM
COc1cc(C(=O)N2CCN(C=O)C2=S)cc(OC)c1OC	12.7 µM

Tested on: UACC-257
Experiment: Growth inhibition of human UACC257 cells after 48 hrs by sulforhodamine B assay
Format: functional
Details: UACC-257, 48 h
How it was run: as §2

Compound	GI50
O=C(c1cccs1)N1CCN(C(=O)c2cccs2)C1=S	7.5 µM
O=C(c1cc(Cl)cc(Cl)c1)N1CCN(C(=O)c2cc(Cl)cc(Cl)c2)C1=S	15.5 µM
O=CN1CCN(C(=O)c2ccco2)C1=S	11.7 µM
COc1cc(C(=O)N2CCN(C=O)C2=S)cc(OC)c1OC	19.9 µM

Tested on: UACC-62
Experiment: Growth inhibition of human UACC62 cells after 48 hrs by sulforhodamine B assay
Format: functional
Details: UACC-62, 48 h
How it was run: as §2

Compound	GI50
O=C(c1cccs1)N1CCN(C(=O)c2cccs2)C1=S	12.3 µM
O=C(c1cc(Cl)cc(Cl)c1)N1CCN(C(=O)c2cc(Cl)cc(Cl)c2)C1=S	15.6 µM
O=CN1CCN(C(=O)c2ccco2)C1=S	5 µM
COc1cc(C(=O)N2CCN(C=O)C2=S)cc(OC)c1OC	15.8 µM

Tested on: T47D
Experiment: Growth inhibition of human T47D cells after 48 hrs by sulforhodamine B assay
Format: functional
Details: not given
How it was run: as §2

Compound	GI50
O=C(c1cccs1)N1CCN(C(=O)c2cccs2)C1=S	4.6 µM
O=C(c1cc(Cl)cc(Cl)c1)N1CCN(C(=O)c2cc(Cl)cc(Cl)c2)C1=S	6.5 µM
O=CN1CCN(C(=O)c2ccco2)C1=S	4 µM
COc1cc(C(=O)N2CCN(C=O)C2=S)cc(OC)c1OC	20.7 µM

Tested on: NCI-H460
Experiment: Growth inhibition of human NCI-H460 cells after 48 hrs by sulforhodamine B assay
Format: functional
Details: NCI-H460, 48 h
How it was run: as §1

Compound	GI50
O=C(c1cccs1)N1CCN(C(=O)c2cccs2)C1=S	18.7 µM
O=C(c1cc(Cl)cc(Cl)c1)N1CCN(C(=O)c2cc(Cl)cc(Cl)c2)C1=S	20.8 µM
O=CN1CCN(C(=O)c2ccco2)C1=S	7.3 µM
COc1cc(C(=O)N2CCN(C=O)C2=S)cc(OC)c1OC	34 µM

Tested on: Malme-3M
Experiment: Growth inhibition of human MALME-3M cells after 48 hrs by sulforhodamine B assay
Format: functional
Details: not given
How it was run: as §1

Compound	GI50
O=C(c1cccs1)N1CCN(C(=O)c2cccs2)C1=S	10.3 µM
O=C(c1cc(Cl)cc(Cl)c1)N1CCN(C(=O)c2cc(Cl)cc(Cl)c2)C1=S	9.8 µM
O=CN1CCN(C(=O)c2ccco2)C1=S	8.3 µM
COc1cc(C(=O)N2CCN(C=O)C2=S)cc(OC)c1OC	24.3 µM

Tested on: COLO 205
Experiment: Growth inhibition of human COLO205 cells after 48 hrs by sulforhodamine B assay
Format: functional
Details: COLO 205, 48 h
How it was run: as §1

Compound	GI50
O=C(c1cccs1)N1CCN(C(=O)c2cccs2)C1=S	7.7 µM
O=C(c1cc(Cl)cc(Cl)c1)N1CCN(C(=O)c2cc(Cl)cc(Cl)c2)C1=S	18.3 µM
O=CN1CCN(C(=O)c2ccco2)C1=S	8.7 µM
COc1cc(C(=O)N2CCN(C=O)C2=S)cc(OC)c1OC	20.2 µM

Tested on: SK-MEL-28
Experiment: Growth inhibition of human SK-MEL-28 cells after 48 hrs by sulforhodamine B assay
Format: functional
Details: SK-MEL-28, 48 h
How it was run: as §1

Compound	GI50
O=C(c1cccs1)N1CCN(C(=O)c2cccs2)C1=S	3.8 µM
O=C(c1cc(Cl)cc(Cl)c1)N1CCN(C(=O)c2cc(Cl)cc(Cl)c2)C1=S	12.2 µM
O=CN1CCN(C(=O)c2ccco2)C1=S	26.2 µM
COc1cc(C(=O)N2CCN(C=O)C2=S)cc(OC)c1OC	29.5 µM

Tested on: MDA-MB-231
Experiment: Growth inhibition of human MDA-MB-231 cells after 48 hrs by sulforhodamine B assay
Format: functional
Details: MDA-MB-231, 48 h
How it was run: as §1

Compound	GI50
O=C(c1cccs1)N1CCN(C(=O)c2cccs2)C1=S	9.4 µM
O=C(c1cc(Cl)cc(Cl)c1)N1CCN(C(=O)c2cc(Cl)cc(Cl)c2)C1=S	16.2 µM
O=CN1CCN(C(=O)c2ccco2)C1=S	15.9 µM
COc1cc(C(=O)N2CCN(C=O)C2=S)cc(OC)c1OC	21.5 µM
